This is a sample that favours compounds with a hit; in the whole collection about 1.7% have one here.
TPT1 inh – blocks Candida albicans tRNA 2'-phosphotransferase; AID 1962; inhibition, % at 5 µM; recombinant caTPT1, FP RNA substrate dephosphorylation; actives 0.81% (n = 300,000);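 active = inhibition above the mean of all tested compounds plus 3 SD, set per screening campaign, cut at about 24% in these data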;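 also: plate controls were DMSO alone for no effect and ferristatin control at 100 nM for full effect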
IDE cell inh – cellular human IDE inhibition | inhibition, % at 5.59 µM | AID 434962 | HEK cells, FAbetaB cleavage, fluorescence polarization | actives 0.41% (n = 320,000);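 active = percent inhibition above the average of all tested compounds plus 3 SD, set per screening campaign, cut at about 16% in these data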;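 also: IDE supplied by intact live HEK cells; FP after avidin binding of uncleaved biotin substrate so inhibition keeps polarization high; 0% = DMSO wells and 100% = 60 µM reference IDE inhibitor Ii1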
IDE act – activators of human insulin-degrading enzyme in cells | actives 0.073% (n = 340,000) | AID 493087 | activation, % at 5.96 µM | P14735 | HEK cells, FAbeta-B cleavage, fluorescence polarization; 0% vehicle, 100% cell-free pure enzyme wells;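 active = activation above the mean of all tested compounds plus 3 SD, set per screening campaign, cut at about 17% in these data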
CSN deneddyl inh – inhibitors of human CSN-mediated cullin deneddylation | Purified CSN, SCF-Nedd8-OG deneddylation, fluorescence polarization | inhibition, % at 12.5 µM | Q92905 | actives 0.38% (n = 360,000);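 active = pattern-corrected inhibition above about 35%, with an unprinted fluorescence ratio check between 0.5 and 1.5, limit read from the data, passing the limit was not always enough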;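 also: 0% = enzyme with substrate and 100% = substrate without enzyme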
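Assay system: Purified human Csn5 enzyme expressed in HEK293T cells | Amount: Enzyme 0.24 nM | Measured by: Fluorescence polarization readout | Medium: Tris/NaCl/DTT buffer, pH 7.5 | Compound dosing: One concentration, 12.5 µM, 0.25% DMSO | Times: 90 min incubation of compound, enzyme and substrate at room temperature | Control set: no-enzyme wells high, enzyme-with-substrate wells low | Read-out: % inhibition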
TbMetRS inhib – Trypanosoma brucei MetRS inhibition; purified T. brucei MetRS, ATP depletion, Kinase-Glo luminescence; inhibition, % at 11.9 µM; actives 0.4% (n = 360,000); AID 624268;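 active = inhibition above a per-plate cutoff of the control wells' mean inhibition plus 3 SD, cut at about 5.5% in these data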;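 also: 0% = DMSO wells median and 100% = median of wells with control inhibitor compound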
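Assay system: T. brucei methionyl-tRNA synthetase, purified | Medium: HEPES buffer with MgCl2, KCl, DTT, spermine, BSA, pyrophosphatase | Compound: 11.9 µM single point | Incubation: 15 min enzyme-compound preincubation, 2 h reaction, 10 min detection, 25 °C | Measured by: Kinase-Glo luciferase luminescence reporting remaining unconsumed ATP | Measure: % inhibition normalized to control-well medians | Replication: Singlicate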
HNF4A DNA FP – change in binding of human HNF4 alpha to DNA; P41235; HNF4a-FITC DNA binding, fluorescence polarization, 1 h; activity change, % at 10 µM; actives 0.3% (n = 360,000); AID 1224865; in the data active = activity change above about 30%, passing the limit was not always enough
Target sequence (P41235 whole entry, looked up): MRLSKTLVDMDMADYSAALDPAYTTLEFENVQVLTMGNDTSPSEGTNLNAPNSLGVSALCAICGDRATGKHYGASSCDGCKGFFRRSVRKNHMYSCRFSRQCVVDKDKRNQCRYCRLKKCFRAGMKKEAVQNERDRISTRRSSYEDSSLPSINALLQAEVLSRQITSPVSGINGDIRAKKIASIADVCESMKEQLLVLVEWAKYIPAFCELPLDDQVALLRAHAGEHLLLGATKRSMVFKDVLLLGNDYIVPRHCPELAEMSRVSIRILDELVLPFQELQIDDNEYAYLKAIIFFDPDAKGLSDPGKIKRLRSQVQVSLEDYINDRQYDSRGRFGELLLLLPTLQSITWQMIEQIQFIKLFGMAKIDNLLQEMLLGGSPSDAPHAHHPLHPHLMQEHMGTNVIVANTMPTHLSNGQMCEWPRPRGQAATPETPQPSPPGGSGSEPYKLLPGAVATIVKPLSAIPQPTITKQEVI
IDE cell inh cf – cellular human IDE inhibition, confirmation. shares compounds with IDE cell inh. HEK cells, FAbetaB cleavage, fluorescence polarization. inhibition, % at 5.59 µM. actives 51% (n = 1,200). AID 435028;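 active = mean inhibition across triplicate wells above the cutoff set by the earlier primary insulin-degrading enzyme screen, cut at about 16% in these data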;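 also: 0% = DMSO wells and 100% = 60 µM reference IDE inhibitor Ii1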
HEK293 tox – counter-screen for IDE inhibitors: cytotoxicity in HEK cells | shares compounds with IDE cell inh | HEK293 cytotoxicity, ATP luminescence | inhibition, % at 5.59 µM | actives 28% (n = 1,200); in the data active = inhibition above about 22%;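 also: 0% = vehicle wells and 100% = reference cytotoxic drug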
An asterisk follows results filed as active; · = no result shown.

SMILES	TPT1 inh	IDE cell inh	IDE act	CSN deneddyl inh	TbMetRS inhib	HNF4A DNA FP	IDE cell inh cf	HEK293 tox
CC(=O)Nc1ccc(NC(=O)COc2cc(O)c3c(c2)OC(C)(C)CC3=O)cc1	0.9	0.4	-2.0	3.6	0.5	5.4	·	·
Cc1cccc(C(=O)NCC(=O)OC(C)C(=O)Nc2ccc(Cl)cn2)c1 (stereo not given)	2.1	16.3*	1.0	2.3	0.0	1.1	0.4	11.8
CC(=O)Nc1ccc(NC(=O)CCOc2ccccc2C)cc1	-0.6	3.2	2.8	1.0	-0.5	-1.5	·	·
Cc1cccc(C)c1N1CCN(c2cc(Cl)nc(N)n2)CC1	-2.2	17.5*	-8.2	5.0	-1.3	-3.7	4.4	14.0
COc1cccc(Cl)c1NC(=O)N1CCN(c2cc(C)nc3ccccc23)CC1	-0.1	27.9*	-32.7	-3.3	3.3	-0.4	21.9*	22.7*
COc1ccc(N=C(C)C2=C(O)c3ccccc3C2=O)cc1	-0.2	17.9*	-5.1	0.1	0.5	1.3	7.3	15.6
Cc1cccc(OS(=O)(=O)NC(=O)OCC2CCCN3CCCCC23)c1 (stereo not given)	4.2	1.8	8.5	-14.8	0.1	1.7	·	·
CN1C(=O)c2cccc3c(N(C)C)ccc(c23)C1=O	9.6	45.7*	-44.8	8.4	-1.7	8.7	51.5*	11.0
Cc1cc(C)c2c(=O)n(CC(=O)Nc3ccc(Br)c(C)c3)sc2n1	0.6	61.0*	-50.6	-1.9	-0.6	3.7	19.2*	21.8
[O-][n+]1c2ccccc2[n+]([O-])c2cc(O)ccc21	-13.1	2.8	2.4	14.7	-0.6	-9.1	·	·
CN(C)CCCN(C(=O)CCc1ccccc1)c1nc2ccc(F)cc2s1	1.5	0.1	2.4	4.2	-0.1	-0.6	·	·
CCOC(=O)CCCSc1nc2sc3c(c2c(=O)[nH]1)CCC3	2.4	2.7	-9.5	-5.4	-1.0	-1.5	·	·
Cc1ccc(NC(=O)Cn2nc(C)c([N+](=O)[O-])c2C)cc1Cl	·	·	2.8	5.2	-0.2	1.4	·	·
CC[C@H](C)/C=C(C)/C=C/c1cc2c(cn1)C(=O)[C@@](C)(OC(C)=O)C(O)=C2Cl	·	·	·	4.8	0.5	-9.4	·	·
CNC(=O)CS(=O)CC(=O)Nc1cc(OCCOC)c(Cl)cc1Cl (stereo not given)	-3.3	0.6	1.3	-1.7	0.3	0.2	·	·
COc1cccc2sc(Nc3nc4ccc(NC(C)=O)cc4s3)nc12	-0.1	23.6*	-16.2	27.4	-0.6	28.1	6.6	117.5*
COc1ccc([N+](=O)[O-])cc1/C=N/NC(=O)/C(=C\c1cccs1)NC(=O)c1ccccc1	-5.3	28.2*	-3.7	3.4	-0.3	-1.3	14.4	8.1
COc1ccccc1N1CCN(S(=O)(=O)CCNC(=O)C23CC4CC(CC(C4)C2)C3)CC1	1.2	20.4*	-20.2	-1.6	0.2	-3.4	8.8	32.3*
Nc1nnc(CSCc2cccc(Br)c2)s1	2.7	-7.5	4.3	-3.7	-1.0	-2.0	·	·
Cc1ccc(OCCSc2nnc(-c3ccncc3)n2C)cc1	-1.6	35.7*	-38.7	4.5	-0.7	-1.3	12.2	7.6
NC(Cc1ccc(C(F)(F)F)cc1)c1csc(NC(=O)Nc2ccccc2Cl)n1 (stereo not given)	·	·	·	0.7	-0.2	1.8	·	·
CC1CCCCC1NC(=O)CSc1nnc(COc2ccc(Cl)cc2)o1 (stereo not given)	3.0	-0.1	-2.5	1.3	0.3	-1.1	·	·
COc1ccc(CC2=CC(=O)c3ccccc3C2=O)cc1	-0.6	45.9*	-28.1	1.3	-1.7	-0.1	34.6*	68.0*
Cc1cc(C)c2c(=O)n(CC(=O)NC3CCCC3)sc2n1	-1.0	26.6*	-50.2	6.2	-1.1	0.8	2.0	80.3*
COC(=O)c1cc(-c2ccccc2)sc1N	4.6	0.2	1.1	1.4	-1.0	0.9	·	·
